Measured values as given in ChEMBL document CHEMBL5705892, “MK-2206, an allosteric Akt inhibitor, enhances antitumor efficacy by standard chemotherapeutic agents or molecular targeted drugs in vitro and in vivo” (Mol Cancer Ther, 2010).
Calls of active or inactive are those of the source. The rule behind the calls is not given here.

Legend:
NCI-H292 = test: Synergistic antiproliferative activity against human NCI-H292 cells assessed as combination index at ED75 measured after 72 hrs in presence of erlotinib by celltiter-glo assay; assay type: functional
HCC70 [1] = test: Synergistic antiproliferative activity against human HCC70 cells assessed as combination index at ED50 treated 24 hrs prior to lapatinib and measured after 72 hrs by celltiter-glo assay; assay type: functional; settings: time 96 hrs
[2] = target: RAC-alpha serine/threonine-protein kinase (Homo sapiens) (UniProt P31749); test: Inhibition of AKT in human A-431 cells assessed as reduction in PRAS40 phosphorylation at T246 residue at 5 umol/L measured after 5 hrs in presence of erlotinib by Western blot analysis; assay type: cell-based; settings: dose 5.0 µmol/L
RAC-alpha serine/threonine-protein kinase (Homo sapiens), sequence (P31749 whole entry): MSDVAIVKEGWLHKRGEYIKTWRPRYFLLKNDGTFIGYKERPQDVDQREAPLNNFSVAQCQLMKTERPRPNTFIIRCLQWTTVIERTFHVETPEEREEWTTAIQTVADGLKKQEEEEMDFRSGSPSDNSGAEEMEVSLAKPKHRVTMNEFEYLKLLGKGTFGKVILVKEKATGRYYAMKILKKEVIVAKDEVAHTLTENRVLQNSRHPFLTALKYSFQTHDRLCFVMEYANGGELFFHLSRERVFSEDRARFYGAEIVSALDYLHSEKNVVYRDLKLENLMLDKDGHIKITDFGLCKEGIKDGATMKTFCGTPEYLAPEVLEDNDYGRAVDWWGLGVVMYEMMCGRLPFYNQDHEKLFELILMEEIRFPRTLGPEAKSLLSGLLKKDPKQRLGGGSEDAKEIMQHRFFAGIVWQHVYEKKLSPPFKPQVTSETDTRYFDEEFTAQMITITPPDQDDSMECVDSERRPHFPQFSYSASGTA
Summary of the method: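 Cells were lysed in Tris-HCl pH 7.5, 150 mM NaCl, 1% Triton X-100 with protease and phosphatase inhibitors. Lysates were run on SDS-PAGE, transferred to nitrocellulose and probed with phospho-specific antibodies.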

SK-BR-3 = test: Synergistic antiproliferative activity against lapatinib pretreated human SK-BR-3 cells assessed as combination index at ED75 measured after 72 hrs by celltiter-glo assay; assay type: functional
[3] = target: RAC-alpha serine/threonine-protein kinase (Homo sapiens) (UniProt P31749); test: Inhibition of AKT phosphorylation at S473 residue in human NCI-H1993 cells at 3 umol/L measured after 4 to 24 hrs in presence of gemcitabine by MSD assay; settings: time 4-24 hrs
[4] = Toxicity in human NCI-H292 cells xenografted CD-1 mouse assessed as weight loss at 120 mg/kg, po administered 3 times per week for 2 weeks starting 2 hrs post-erlotinib treatment and measured on day 16; assay type: organism-based; settings: in vivo, 384 h, time 16 day
Summary of the method: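 Female CD1-nude mice bearing s.c. NCI-H292 tumours (cells in 50% Matrigel/50% PBS, left flank), randomized at mean 0.2 cm³, n=5/group. Body weight monitored; treatment period ended day 16.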

[5] = Toxicity in human NCI-H460 cells xenografted CD1 nude mouse assessed as body weight loss at 120 mg/kg, po administered 3 times per week for 2 weeks measured on day 14 to 16 in presence of gemcitabine; assay type: organism-based; settings: in vivo, 336 h, time 14-16 day
Summary of the method: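 NCI-H460 cells in 50% Matrigel/PBS injected s.c. into flank of CD1-nude mice; randomized at mean tumour 0.2 cm³ (n = 5). MK-2206 in 30% Captisol, 120 mg/kg p.o. days 0, 2, 4, 7, 9, 11. Carboplatin 50 mg/kg i.v. in saline days 0 and 7 (from day 12 after implant), or gemcitabine 100 mg/kg i.v. in saline days 0 and 7 (from day 8). Body weight monitored.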

HCC70 [6] = test: Synergistic antiproliferative activity against human HCC70 cells assessed as combination index at ED90 measured after 72 hrs in presence of lapatinib by celltiter-glo assay; assay type: functional
Summary of the method: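 Cells grown in RPMI 1640 with 10% heat-inactivated FBS at 37°C, 5% CO₂. Seeded at 2 to 3 × 10³ per well; drugs added 24 h later. […] Viability read as cellular ATP by CellTiter-Glo. CI calculated by Chou–Talalay from median-effect plots at ED50, ED75 and ED90.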

[7] = Toxicity in human NCI-H460 cells xenografted CD1 nude mouse assessed as body weight loss at 120 mg/kg, po administered 3 times per week for 2 weeks measured during compound dosing relative to control; assay type: organism-based; settings: in vivo, 336 h
NCI-H661 = test: Induction of apoptosis in human NCI-H661 cells assessed as fold induction of capsase-3/7 activity measured after 24 to 48 hrs in presence of gemcitabine by caspase-glo 3/7 assay; assay type: functional; settings: time 24-48 hrs
MDA-MB-468 = test: Synergistic antiproliferative activity against human MDA-MB-468 cells assessed as combination index at ED90 treated 24 hrs prior to lapatinib and measured after 72 hrs by celltiter-glo assay; assay type: functional; settings: time 96 hrs
[8] = Toxicity in human HCC70 cells xenografted CB17/icr SCID mouse assessed as mortality at 120 mg/kg, po administered 3 times per week for 3 weeks starting 2 hrs post-lapatinib treatment and measured during compound dosing; assay type: organism-based; settings: in vivo, 504 h
Summary of the method: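 HCC70 cells in 50% Matrigel/PBS injected s.c. into flank of female C.B-17/ICR-scid mice; dosing began after 3 wk, groups randomized at mean tumour 0.2 cm³ (n = 5). Lapatinib 100 mg/kg p.o. in distilled water, 5 d/wk for 3 wk; MK-2206 in 30% Captisol p.o. 3×/wk for 3 wk, given 2 h after lapatinib. Body weight and physical signs monitored throughout.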

NCI-H358 = test: Antiproliferative activity against human NCI-H358 cells assessed as reduction in cell proliferation measured after 72 hrs by celltiter-glo assay; assay type: functional, cell-based; settings: NCI-H358, 72 h
Summary of the method: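 Cells in RPMI 1640 with 10% heat-inactivated FBS at 37°C and 5% CO₂ were seeded at 2 to 3 × 10³ per well. […] Growth was read as cellular ATP by CellTiter-Glo.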

UMC-11 = test: Synergistic antiproliferative activity against human UMC-11 cells assessed as combination index at ED25 to ED90 measured after 72 hrs in presence of carboplatin by celltiter-glo assay; assay type: functional
HCC70 [9] = test: Synergistic antiproliferative activity against human HCC70 cells assessed as combination index at ED90 measured after 96 hrs in presence of lapatinib by celltiter-glo assay; assay type: functional
NCI-H460 = test: Synergistic antiproliferative activity against human NCI-H460 cells assessed as combination index at ED50 measured after 72 hrs in presence of erlotinib by celltiter-glo assay; assay type: functional

Structure (SMILES): Cl.NC1(c2ccc(-c3nc4ccn5c(=O)[nH]nc5c4cc3-c3ccccc3)cc2)CCC1
- CI75 (NCI-H292): 0.31
- CI50 (HCC70 [1]): 0.18
- inhibition [2]: Active
- CI75 (SK-BR-3): 0.18
- inhibition [3]: Active
- Activity [4]: Non-Toxic
- Activity [5]: Non-Toxic
- CI90 (HCC70 [6]): 0.2
- Activity [7]: 7%
- fold change (FC) (NCI-H661): 1.3
- CI90 (MDA-MB-468): 0.18
- Activity [8]: Non-Toxic
- IC50 (NCI-H358): 13.5 µM
- CI (UMC-11): 1.36
- CI90 (HCC70 [9]): 0.18
- CI50 (NCI-H460): 0.34
